Shown are actives, neighbours in structure and some others; about 2.5% of the full set was active somewhere.
SENP8 block-1: SENP8 protease inhibition; purified SENP8, Z-RLRGG-aminoluciferin cleavage, luminescence; inhibition, % at 10 µM; 1.2% of 330,000 active; AID 2540; Q96LD8; in the data active means inhibition above about 50%
Target sequence (Q96LD8 whole entry, looked up): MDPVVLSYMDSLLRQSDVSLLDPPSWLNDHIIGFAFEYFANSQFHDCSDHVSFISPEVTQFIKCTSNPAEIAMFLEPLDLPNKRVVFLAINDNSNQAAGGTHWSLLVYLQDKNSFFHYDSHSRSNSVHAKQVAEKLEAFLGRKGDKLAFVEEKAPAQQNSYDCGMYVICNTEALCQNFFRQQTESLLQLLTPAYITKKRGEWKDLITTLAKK
SENP1 FRET inh: inhibitors of human SENP1 SUMO protease catalytic domain | 0.21% of 360,000 active | recombinant SENP1 catalytic domain, CyPet-SUMO1-YPet FRET cleavage | inhibition, % at 10 µM | Q9P0U3;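 active means inhibition at least 30% at 10 µM, raw YFP signal under a set limit, fluorescence ratio 0.5 to 1.5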;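 further: 0% = enzyme with DMSO and 100% = no enzyme wells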
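Material – human SENP1 catalytic domain · Input – SENP1 enzyme, 20 pM final · Compound dosing – single concentration of 10 µM compound, 0.5% DMSO final · Timing – enzyme reaction for 50 min at room temperature, dark · Measured by – FRET fluorescence in CFP and YFP emission channels · Control set – no-enzyme wells low, DMSO-plus-enzyme wells high control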
SENP7 block: blocks the human protease SENP7; 1.5% of 330,000 active; AID 434973; inhibition, % at 5 µM; Q9BQF6; recombinant SENP7, Z-RLRGG-aminoluciferin luminescence, 40 min;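 active means inhibition above about 50% at the single test dose, limit read from the data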;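 further: plate controls were DMSO with enzyme for no effect and no enzyme buffer wells for full effect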
SENP8 block-2: inhibitors of human SENP8 protease. recombinant SENP8, Nedd8 substrate fluorescence. inhibition, % at 20 µM. 0.64% of 360,000 active; in the data active means inhibition mostly above about 40%, no sharp cut-off; inactive means mostly below about 27%
SENP6 block: inhibitors of human SENP6 protease. AID 2599. inhibition, % at 10 µM. Q9GZR1. Recombinant SENP6 catalytic domain, aminoluciferin luminescence. 1.8% of 330,000 active;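 active means inhibition above about 50% at the single tested dose, limit read from the data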;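 further: plate controls were DMSO wells with enzyme for no effect and DMSO wells lacking enzyme for full effect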
SENP8 conf: human SENP8 inhibition, confirmed; shares compounds with SENP7 block; Recombinant SENP8, Z-RLRGG-aminoluciferin luminescence, 60 min; inhibition, % at 12.5 µM; 40% of 6,200 active; AID 488912;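 active means mean inhibition across replicates above about 50%, limit read from the data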
SENP6 conf: confirmation of human SENP6 protease inhibitors; recombinant SENP6, Z-RLRGG-aminoluciferin luminescence; inhibition, % at 12.5 µM; 58% of 6,200 active; shares compounds with SENP7 block; AID 488915
SENP7 conf: human SENP7 inhibition, confirmed; shares compounds with SENP7 block; recombinant SENP7, Z-RLRGG-aminoluciferin luminescence, 40 min; inhibition, % at 12.5 µM; 69% of 6,200 active; AID 488917
Casp3 SENP sel: inhibits human caspase-3 in SENP selectivity test; shares compounds with SENP7 block; purified caspase-3, Z-DEVD-aminoluciferin luminescence, 60 min; inhibition, % at 12.5 µM; AID 488918; 60% of 6,200 active;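 active means mean inhibition above about 50%, limit read from the data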;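 further: plate controls were enzyme with DMSO for no effect and wells without caspase-3 for full effect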
Target sequence (P42574 28-227 limits assumed): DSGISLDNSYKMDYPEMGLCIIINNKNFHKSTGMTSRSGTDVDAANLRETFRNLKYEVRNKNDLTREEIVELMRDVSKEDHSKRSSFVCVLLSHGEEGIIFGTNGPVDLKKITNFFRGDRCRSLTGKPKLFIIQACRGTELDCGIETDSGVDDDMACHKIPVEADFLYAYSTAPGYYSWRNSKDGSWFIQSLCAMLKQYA
Luc interf: luminescence interference (SENP counter-screen) | inhibition, % at 12.5 µM | Pre-incubated SENP8/Z-RLRGG-aminoluciferin, luciferase luminescence interference | 39% of 6,200 active | shares compounds with SENP7 block;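 active means mean inhibition above about 50% when retested at one dose, limit read from the data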;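 further: plate controls were DMSO wells with completed reaction for no effect and substrate without enzyme for full effect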
* = called active by the depositor; . = no result given.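 How the source made its calls, unless noted: active means mean inhibition above about 50% in the one-dose retest (limit read from the data); inactive means the rest.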

SMILES	SENP8 block-1	SENP1 FRET inh	SENP7 block	SENP8 block-2	SENP6 block	SENP8 conf	SENP6 conf	SENP7 conf	Casp3 SENP sel	Luc interf
O=C1CCCCC1Nc1ccc2ccccc2c1 (centres undefined)	.	-39	.	-211	.	.	.	.	.	.
O=C(NCCCN1CCOCC1)/C(=C/c1ccc(F)cc1)NC(=O)c1ccccc1	-2	0	6	9	11	.	.	.	.	.
COC(=O)c1ccc(/C=C/c2ccc3cccc(OC(C)=O)c3n2)cc1	87*	-2	91*	-397	95*	79*	90*	98*	86*	7
C/C(=N\OCc1ccc(C#N)cc1)c1ccc(S(=O)(=O)N(C)C)cc1	1	-1	-8	16	-5	.	.	.	.	.
O=C(CC1Nc2cccc3cccc(c23)NC1=O)Nc1ccc(F)cc1 (centres undefined)	60*	-24	43	-68	87*	-13	-6	-10	2	-1
O=C1C(C=NCc2ccncc2)=C(O)c2ccccc21	-6	3	-9	8	2	.	.	.	.	.
CC(=O)/C(N=Nc1ccc(OC(F)(F)F)cc1)=C(\C)O	-20	2	6	9	-10	.	.	.	.	.
CCN1C=CC(=C2C(=O)c3ccccc3C2=O)C=C1	76*	11	86*	17	88*	-22	86*	100*	96*	89*
O=C1N/C(=N\c2ccccn2)SC1Cc1ccccc1Cl (centres undefined)	-4	1	15	8	-5	.	.	.	.	.
Cc1occc1C(=O)/C(C#N)=C/c1ccc(O)c(Br)c1	97*	-26	93*	18	98*	98*	100*	103*	97*	97*
N/C(=N\OC(=O)c1ccc([N+](=O)[O-])cc1Cl)c1ccccn1	91*	2	95*	32	96*	82*	96*	102*	97*	17
CCCCCN1CN(S(=O)(=O)c2cccs2)c2nc3ccccc3nc21	1	-3	5	-344	-13	.	.	.	.	.
NNC(=O)c1cccc(COc2ccccc2Br)c1	-2	-1	14	24	6	.	.	.	.	.
O=C(c1cnn(-c2ccccc2)c1)c1cc(Br)ccc1O	-13	2	-4	24	-7	.	.	.	.	.
COCCn1c(C)cc(C(=O)CSc2nc3ccccc3s2)c1C	21	0	-8	2	54*	55*	47	80*	43	26
C(=N\Nc1ccccc1)/c1nc2ccccc2s1	58*	-49	75*	6	36	-18	12	82*	28	-4
O=C(O)c1ccc(Cl)c2c1C1C=CCC1C(c1ccccn1)N2 (centres undefined)	-10	.	-12	.	-9	.	.	.	.	.
CC(C)c1ccc(-c2csc(NC(=O)c3cccs3)c2C(=O)O)cc1	91*	-1	29	-64	96*	11	98*	90*	84*	84*
CC[n+]1c(/C=C/c2ccc(OC)c(OC)c2)ccc2ccccc21	-6	20	4	-344	2	.	.	.	.	.
C=CCN(c1ccc(C(=O)NCCN2CCOCC2)cc1)S(C)(=O)=O	-6	1	-1	16	2	.	.	.	.	.
Cc1cc(C)c(C)c(S(=O)(=O)N2CCC(C(=O)N(C)Cc3nc4ccccc4c(=O)[nH]3)CC2)c1C	.	1	.	7	.	.	.	.	.	.
COC(=O)c1nn(-c2ccc(-c3ccccc3)cc2)cc1O	93*	-8	97*	-492	97*	92*	98*	102*	95*	88*
COc1ccccc1CNS(=O)(=O)c1ccc(N2CCCC2)cc1Br	.	2	-2	8	.	.	.	.	.	.
CCOC(=O)c1c(CN(C)C)n(C)c2ccc(OC(C)=O)cc12	6	1	3	23	2	.	.	.	.	.
Cc1occc1C(=O)O/N=C(\N)c1ccc(Cl)cc1	31	-1	61*	-2	53*	32	33	74*	69*	58*
SMILES	SENP8 block-1	SENP1 FRET inh	SENP7 block	SENP8 block-2	SENP6 block	SENP8 conf	SENP6 conf	SENP7 conf	Casp3 SENP sel	Luc interf
C(=N\Nc1nc2ccccc2s1)/c1ccccn1	97*	.	100*	.	97*	100*	101*	104*	99*	40
O=C(OCC(=O)C12CC3CC(CC(C3)C1)C2)c1cnccn1	-8	-1	-10	15	-9	.	.	.	.	.
CCOC(=O)Nc1cccc(C(=O)O)c1	35	1	55*	5	61*	52*	54*	86*	34	71*
CC(=O)/C(N=Nc1ccc2c(c1)OCCO2)=C(\C)O	75*	15	82*	18	79*	81*	80*	96*	92*	60*
O=C(CC[C@H]1O[C@@H](n2ccc(=O)[nH]c2=O)[C@H](O)[C@@H]1O)N[C@H](Cc1ccccc1)C(=O)NCC1CCCCC1	.	1	.	10	.	.	.	.	.	.
O=C(Cc1ccccc1)N1CCN(c2ccccc2F)CC1	59*	2	-1	10	75*	-4	-2	-2	7	1
CCOC(=O)[C@H]1[C@H]2COc3ccccc3[C@@H]2N2C(=O)c3c(C)cc(C)cc3NC(=O)[C@@]12C	-11	3	-8	16	-22	.	.	.	.	.
Cc1ccc(Sc2ncccc2O)cc1	-6	1	-4	10	-1	.	.	.	.	.
CCCC(=O)N1CCC1(C)C(=O)Nc1ncc(C(=O)OC)s1 (centres undefined)	.	1	.	9	.	.	.	.	.	.
CCOC(=O)c1cnc2cc(-c3ccc(Cl)cc3)nn2c1N	-12	-2	15	-102	-5	.	.	.	.	.
COc1ccc(-c2cn3c4c(sc3n2)CCCC4)cc1	46	0	53*	17	57*	69*	68*	89*	54*	39
CCC(=O)c1coc2ccc(O)cc12	-8	1	-12	-19	9	.	.	.	.	.
CN1C(=O)/C(=C/c2ccc(C(=O)Nc3ccc(O)cc3C(=O)O)cc2)SC1=S	96*	5	60*	26	93*	62*	97*	70*	98*	29
O=C(Nc1ccc2c(c1)OCCO2)c1ccccc1F	58*	1	78*	10	76*	69*	68*	92*	90*	81*
COc1ccc2cc(-c3ccccc3)c(=O)oc2c1	75*	-2	88*	-365	92*	15	90*	99*	86*	40
O=c1oc(-c2cccs2)nc2sc3c(c12)CCCC3	74*	-73	89*	-37	75*	47	49	46	70*	20

Bioassay records as filed in PubChem.
